# Bioassay records (PubChem BioAssay)
# Env fusion inh = blocks HIV Env-driven cell-cell fusion. HeLa-JRFL Env/CEM21 cell fusion, luciferase. AID 651610. inhibition, % at 12.3 µM. 360,000 tested, 1.1% active;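 active = mean replicate inhibition score of at least 50 and every replicate individually at or above 50; inconclusive = only one of the two criteria met; inactive = mean below 50 and not all replicates reaching 50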;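 note: 0% = plate neutral controls and 100% = maraviroc near 300 nM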
# S100A4 inh HTS = S100A4-myosin IIA interaction inhibition. P26447. S100A4/TAMRA-MyoIIA peptide fluorescence polarization. inhibition, % at 10.7 µM. 360,000 tested, 0.14% active. AID 652163;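 active = mean inhibition of at least 70% across replicates, with every replicate also reaching that level; inconclusive = mean inhibition reaches 70% but some replicates fall short; inactive = mean inhibition below 70%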
# Target sequence (P26447 whole entry, looked up): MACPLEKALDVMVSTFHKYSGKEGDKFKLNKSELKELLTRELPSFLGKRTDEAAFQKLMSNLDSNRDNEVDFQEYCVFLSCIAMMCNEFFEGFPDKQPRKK
#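 Test system: S100A4 monomer protein. Medium: HEPES buffer with Ca2+, pH 7.2. Reagent: fluorescent myosin IIA peptide, 5 nM. Compound dosing: single-point compound testing. Timing: 5 min between mix addition and reading. Benchmarks: DMSO neutral and TFP positive wells.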
# CFTR F508del cor = CFTR F508del correction in bronchial cells | CFBE cells, YFP halide quenching; stimulated with forskolin plus potentiator P3; % fluorescence drop versus neutral controls | activity (quench increase), % at 7.58 µM | 350,000 tested, 0.36% active | AID 720511;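 active = mean added fluorescence quench of at least 8% versus neutral control, with both replicates also reaching 8%; inconclusive = only one of the mean or replicate conditions met; inactive = mean below 8% and not both replicates reaching 8%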;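 note: cells transiently co-express mutant CFTR-F508del with the halide-sensitive YFP; corrector assay measuring rescue of mutant channel to the surface after 24 h compound exposure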
# FGF22 binding = FGF22 (human) thermal shift binding; recombinant FGF22 thermal shift, SYPRO orange fluorescence; percent of sucrose octasulfate shift, DMSO zero; activity (Tm shift, normalised), % at 9.99 µM; 340,000 tested, 1.5% active; AID 651658;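 active = mean Tm shift, scaled 0 neutral to 100 positive control, at about 1.3% or above, every replicate too, limit read from the data; inconclusive = no clear call, values can overlap the other calls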
# Target sequence (Q9HCT0 whole entry, looked up): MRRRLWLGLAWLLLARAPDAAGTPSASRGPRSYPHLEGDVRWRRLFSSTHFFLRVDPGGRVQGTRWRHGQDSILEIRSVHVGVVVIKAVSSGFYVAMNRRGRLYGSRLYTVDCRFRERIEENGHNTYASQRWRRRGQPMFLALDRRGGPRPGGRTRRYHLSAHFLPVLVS
# E-sel inducer = induces E-selectin expression in human endothelial cells. P16581. activation, % at 7.58 µM. 260,000 tested, 0.37% active. AID 686992. HUVEC E-selectin immunofluorescence imaging; normalized: neutral wells 0, TNF-alpha wells 100;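 active = mean E-selectin-positive cell signal at least 10% of the positive control, reached in at least 60% of replicates, without over 20% cell loss; inconclusive = no rule given, readout overlaps actives, possibly toxicity-flagged; inactive = the rest, including those meeting only one limit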
#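 Material: HUVEC primary endothelial cells; Amount: 3,000 cells per well; Dosing: single concentration; Medium: EGM-2 growth medium on 0.1% gelatin-coated wells; Read-out basis: percent E-selectin-positive cells; Signal: immunofluorescence imaging; Control set: TNF-alpha, DMSO.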
# An asterisk follows results filed as active; ? = inconclusive; . = not tested or not shown; [ ] = remark or other dose. Compounds with a hit are over-represented: about 2.7% of the library has one in this group of screens.
SMILES,Env fusion inh,S100A4 inh HTS,CFTR F508del cor,FGF22 binding,E-sel inducer
Cc1cc(/C=C2\NC(=O)NC2=O)c(C)n1-c1ccc(N2CCOCC2)cc1,11.2,1.8,1.6,-0.2,0.2
CC(O)CNc1nc(Cl)c(C#N)s1 (stereo not given),-9.0,-4.1,0.4,43.1*,.
CCOC(=O)C1=NN(c2ccc([N+](=O)[O-])cc2)CC1C(=O)OC (stereo not given),-20.1,.,.,.,-0.3
N#CC1CC(c2ccc([N+](=O)[O-])cc2)=NN1c1ccc([N+](=O)[O-])cc1 (stereo not given),-3.6,11.5,1.1,43.7*,0.5
Cc1cccc(CNc2ncnc3ccc(-c4ccc5c(c4)OCCO5)cc23)c1,80.3*,-6.9,-0.5,0.2,-0.1
O=C(C[C@@H]1CC[C@@H](NC(=O)NC2CCCCC2)[C@@H](CO)O1)NCc1ccc(F)cc1,-17.6[16.7 µM],1.2,0.7,0.1,0.0
COc1cccc(C#Cc2ccc3c(c2)[C@H]2[C@H](CCN2S(=O)(=O)c2ccccc2)[C@H](CO)N3)c1,.,-7.3,-0.8,0.7,5.2
CCOC1=C/C(=C/c2c(N)n3nc(S(=O)(=O)CC)sc3nc2=O)C=CC1=O,19.8,0.3,9.9*,.,7.2
C[C@H](CO)N1C[C@H](C)[C@H](CN(C)C(=O)c2cccc(F)c2)Oc2cc(C#CC3CCCC3)ccc2S1(=O)=O,29.3[16.7 µM],.,0.0,.,-0.6
O=C(C[C@H]1C=C[C@H](NC(=O)c2ccccn2)[C@H](CO)O1)NCc1cc(F)cc(F)c1,-12.8[16.7 µM],5.6,0.0,-0.1,0.5
O=C(CCCN1C(=O)/C(=C/c2cccs2)SC1=S)Nc1cccnc1,7.4,-5.8,-3.6,43.6*,22.3
Cc1cc(C)n2cc(CSc3ccc(Br)cc3)nc2n1,-11.0,-4.4,-1.2,43.0*,-0.1
Cc1csc(CNc2ncnc3ccc(-c4ccc5c(c4)OCCO5)cc23)c1,48.6,6.2,-2.4,0.2,-0.2
O=S(=O)(c1ccc(F)cc1)N1C[C@H]2[C@@H](c3ccccc31)[C@H](CO)N2Cc1ccccc1Cl,.,99.6*,-0.4,-1.2,0.0
Cc1cccc(NC(=O)COC(=O)c2ccccc2SCC(=O)N2CCCC2)c1,-11.3,-6.0,-0.3,28.3*,0.0
C[C@@H]1CN([C@H](C)CO)S(=O)(=O)c2ccc(C3=CCCC3)cc2O[C@@H]1CN(C)S(=O)(=O)c1ccc(F)cc1,49.6[16.7 µM],-7.0,-1.7,-0.2,-0.1
Cc1noc(C)c1NC(=O)Nc1ccc2c(c1)C(=O)N([C@@H](C)CO)C[C@H](C)[C@@H](CN(C)C)OCCCC[C@H](C)O2,-6.3[16.7 µM],-42.5,-0.6,0.9,0.1
CC(C)(C)c1ccc(OCCC(=O)OCC(=O)NC2CC2)cc1,.,-1.9,-1.5,-0.2,.
CCNC(=O)[C@H]1[C@H](CO)[C@H]2Cn3c(ccc(-c4ccc(F)cc4)c3=O)[C@@H]1N2C,.,138.0*,0.7,-0.4,-0.1
COc1ccc(C(=O)Nc2cccc(OC)c2)cc1,.,-4.0,-0.3,0.0,.
c1ccc(Cc2cc[n+](Cc3ccccn3)cc2)cc1,12.9,-3.2,-2.2,-0.2,45.2*
CCn1nnc(NC(=O)c2ccc([N+](=O)[O-])o2)n1,-5.3,2.1,0.5,43.5*,.
C[C@H](CO)N1C[C@H](C)[C@H](CN(C)C(=O)Nc2ccc(F)cc2)OCCCC[C@H](C)Oc2ccc(NS(=O)(=O)c3cn(C)cn3)cc2C1=O,-7.1[16.7 µM],-2.2,2.2,0.0,0.4
Cc1cc(C)n2cc(CSCC(=O)O)nc2n1,-14.3,.,.,.,0.0
Cc1noc(C)c1NC(=O)Nc1ccc2c(c1)C(=O)N([C@@H](C)CO)C[C@H](C)[C@@H](CN(C)Cc1ccc(Oc3ccccc3)cc1)O2,.,11.5,-1.6,-0.1,2.1
SMILES,Env fusion inh,S100A4 inh HTS,CFTR F508del cor,FGF22 binding,E-sel inducer
C[C@@H]1CN([C@H](C)CO)C(=O)c2ccccc2-c2ccccc2CO[C@H]1CN(C)S(=O)(=O)c1ccccc1,.,-9.3,0.9,-0.1,0.0
O=C(CCNC(=O)c1ccc(Br)cc1)NNC(=O)c1ccccc1,-5.3,-7.1,-1.4,43.3*,1.0
Cc1ccc(OCCC(=O)NNC(=O)c2ccncc2)cc1,4.7,2.8,-0.8,-0.1,0.1
CCc1cccc2c(C(=O)COC(=O)c3ccc([N+](=O)[O-])s3)c[nH]c12,-22.1,1.9,-2.8,44.3*,.
C[C@H]1CN([C@@H](C)CO)C(=O)Cc2cc(NC(=O)NC3CCCCC3)ccc2O[C@H]1CN(C)Cc1ccc(C(=O)O)cc1,.,-0.9,-1.6,0.0,-9.3
O=S(=O)(c1ccccc1Cl)N1CCCC1c1nc(-c2ccc(Cl)cc2)no1 (stereo not given),82.4*,.,.,.,-0.7
Cc1ccc(-c2nnc(SCC(=O)NC3CC3)n2N)cc1,2.0,-0.1,1.3,0.3,5.1
COc1cc(/C=C2\CCc3c2nc2ccccc2c3C(=O)O)cc(OC)c1OC,-199.9,-17.4,0.5,-0.4,.
O=C1[C@H]2[C@@H](c3ccc(F)cc3)N3C(=O)N(c4cccc(F)c4)C(=O)[C@@]3(Cc3ccc(Cl)cc3)[C@H]2C(=O)N1C1CCCCC1,6.3,-4.5,0.7,0.1,0.0
Cc1ncc([N+](=O)[O-])n1CCOC(=O)Nc1ccc([N+](=O)[O-])cc1,4.2,6.4,1.1,43.1*,.
N#CCCN(CCC#N)C(=O)C1c2ccccc2Oc2ccccc21,5.2,131.2*,2.2,-0.4,0.0
[N-]=[N+]=Nc1ccccc1C[C@@]1(C(=O)NCc2ccccc2)N=C(c2ccc(OCCCO)cc2)O[C@@H]1c1ccccc1N=[N+]=[N-],59.5*[16.7 µM],-5.4,-0.2,0.2,.
COC(=O)c1cc(C#N)c(OC)nc1C,-14.6,6.1,-2.5,43.0*,.
CCOc1ccccc1C(=O)Nc1cc(C)ccc1NC(=O)c1ccco1,-11.3,2.8,-0.2,1.7*,0.3
O=C(Cn1cnc2ccccc21)N/N=C/c1cccnc1,-53.4,-3.0,1.8,43.2*,.
C[C@H](CO)N1C[C@H](C)[C@@H](CN(C)C(=O)NC2CCCCC2)OCCCC[C@H](C)Oc2ccc(NS(=O)(=O)c3ccc(F)cc3)cc2C1=O,-204.5[16.7 µM],-15.8,-1.5,-0.5,.
Cc1nc(CN(C)C(=O)c2cc(COc3ccc4ncccc4c3)on2)cs1,9.0,-3.2,1.4,42.9*,0.1
CC(C)(C)OC(=O)NCCCCCc1cn([C@@H](CO)C(=O)NCCCCCCCCCCC(=O)N2CCN(C(=O)OC(C)(C)C)CC2)nn1,31.1,0.4,-3.6,1.3*,-0.1
COc1ccccc1NC(=O)Oc1ccc(C(C)=O)cc1,58.6*,.,.,.,.
CO[C@H]1CN(C)C(=O)c2cc(NC(=O)Nc3ccc(Cl)cc3)ccc2OC[C@H](C)NC[C@H]1C,.,.,-0.9,.,66.3*
C[C@H]1CCCCO[C@H](CN(C)C(=O)NC2CCCCC2)[C@@H](C)CN([C@@H](C)CO)C(=O)c2cc(NC(=O)Nc3ccccc3)ccc2O1,56.1*[16.7 µM],-6.6,-1.2,-0.1,0.0
C[C@H](CO)N1C[C@H](C)[C@@H](CN(C)S(C)(=O)=O)Oc2ccc(NS(=O)(=O)c3cccs3)cc2C1=O,.,-5.1,-3.7,-0.3,428.5*
C[C@@H]1CN([C@@H](C)CO)C(=O)c2cc(-c3cccc(F)c3)cnc2O[C@H]1CN(C)C(=O)C1CC1,-7.8[16.7 µM],.,-3.3,.,0.4
S=C(NCc1ccco1)N1CCC(c2nc3ccccc3o2)CC1,17.5,-4.2,-0.3,0.2,60.5*
